Measured values taken from ChEMBL document CHEMBL1275598, “In vitro activity of ceftaroline against community-associated methicillin-resistant, vancomycin-intermediate, vancomycin-resistant, and daptomycin-nonsusceptible Staphylococcus aureus isolates” (2010).
≈ marks a conversion by molar mass, not a printed value.

Experiments:
Format in all cases: functional
Staphylococcus aureus [1] = assay: Antimicrobial activity against vancomycin intermediate Staphylococcus aureus NRS-51 expressing SCCmec type 2 element by microdilution method
How it was run: (§1)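 MIC by broth microdilution in cation-adjusted Mueller-Hinton broth, following CLSI guidelines; antibiotic powders reconstituted per CLSI. Read visually as the lowest drug concentration well with no visible growth. S. aureus ATCC 29213 and E. faecalis ATCC 29212 served as control strains. CA-MRSA: hospital patients culture-positive within 48 h of admission. DNSSA: patient blood isolates. VISA: obtained from the NARSA program.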

Staphylococcus aureus [2] = assay: Antimicrobial activity against vancomycin resistant Staphylococcus aureus VRS-9 expressing SCCmec type 2 element by microdilution method
How it was run: (§2)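 Broth microdilution per CLSI in cation-adjusted Mueller-Hinton broth. Antibiotic powders were reconstituted per CLSI. The MIC was read visually as the lowest drug concentration with no visible growth. S. aureus ATCC 29213 and E. faecalis ATCC 29212 served as control strains. VISA and VRSA isolates came from the NARSA program.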

Staphylococcus aureus [3] = assay: Antimicrobial activity against vancomycin intermediate Staphylococcus aureus NRS-26 expressing SCCmec type 2 element by microdilution method; how it was run: as §1
Staphylococcus aureus [4] = assay: Antimicrobial activity against community-acquired methicillin-resistant Staphylococcus aureus assessed as susceptible isolates by microdilution method
How it was run: (§3)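 MICs by CLSI broth microdilution in cation-adjusted Mueller-Hinton broth, read visually as the lowest concentration with no visible growth. Percentages of susceptible or resistant isolates assigned using CLSI breakpoints. Isolates: CA-MRSA (n = 92, positive within 48 h of admission) and DNSSA (n = 7, blood).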

Staphylococcus aureus [5] = assay: Antimicrobial activity against community-acquired methicillin-resistant Staphylococcus aureus by microdilution method; how it was run: as §1
Staphylococcus aureus [6] = assay: Antimicrobial activity against vancomycin-intermediate Staphylococcus aureus by microdilution method; how it was run: as §2
Staphylococcus aureus [7] = assay: Antimicrobial activity against vancomycin intermediate Staphylococcus aureus NRS-73 expressing SCCmec type 4d element by microdilution method; how it was run: as §1
Staphylococcus aureus [8] = assay: Bactericidal activity against daptomycin-nonsusceptible Staphylococcus aureus assessed as antibiotic concentration that reduced the number of viable cells by =>99.9% by colony count method
How it was run: (§4)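 MBC per CLSI guidelines. It was taken as the antibiotic concentration giving ≥99.9% reduction in viable cells, based on colony counts from the growth control well and rejection values from Pearson's tables.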

Staphylococcus aureus [9] = assay: Bactericidal activity against community-acquired methicillin-resistant Staphylococcus aureus assessed as antibiotic concentration that reduced the number of viable cells by =>99.9% by colony count method
How it was run: (§5)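 MBC per CLSI following microdilution in cation-adjusted Mueller-Hinton broth. Defined as the concentration giving ≥99.9% reduction in viable cells, judged from colony counts of the growth control well against Pearson rejection-value tables. CA-MRSA isolates were hospital patients' isolates with positive MRSA culture within 48 h of admission.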

Staphylococcus aureus [10] = assay: Antimicrobial activity against vancomycin resistant Staphylococcus aureus VRS-8 expressing SCCmec element by microdilution method; how it was run: as §2
Staphylococcus aureus [11] = assay: Antimicrobial activity against vancomycin resistant Staphylococcus aureus VRS-1 expressing SCCmec type 2 element by microdilution method; how it was run: as §2
Staphylococcus aureus [12] = assay: Antimicrobial activity against vancomycin intermediate Staphylococcus aureus NRS-126 expressing SCCmec type 2 element by microdilution method; how it was run: as §1
Staphylococcus aureus [13] = assay: Antimicrobial activity against vancomycin intermediate Staphylococcus aureus NRS-17 expressing SCCmec type 2 element by microdilution method; how it was run: as §1
Staphylococcus aureus [14] = assay: Bactericidal activity against vancomycin-intermediate Staphylococcus aureus assessed as antibiotic concentration that reduced the number of viable cells by =>99.9% by colony count method; how it was run: as §4
Staphylococcus aureus [15] = assay: Antimicrobial activity against vancomycin intermediate Staphylococcus aureus NRS-3 expressing SCCmec type 2 element by microdilution method; how it was run: as §1
Staphylococcus aureus [16] = assay: Antimicrobial activity against vancomycin intermediate Staphylococcus aureus NRS-404 expressing SCCmec type 2 element by microdilution method; how it was run: as §1
Staphylococcus aureus [17] = assay: Antimicrobial activity against community-acquired methicillin-resistant Staphylococcus aureus assessed as resistant isolates by microdilution method; how it was run: as §3
Staphylococcus aureus [18] = assay: Antimicrobial activity against vancomycin intermediate Staphylococcus aureus NRS-22 expressing SCCmec type 2 element by microdilution method; how it was run: as §1
Staphylococcus aureus [19] = assay: Antimicrobial activity against vancomycin resistant Staphylococcus aureus VRS-10 expressing SCCmec type 2 element by microdilution method; how it was run: as §2
Staphylococcus aureus [20] = assay: Antimicrobial activity against vancomycin intermediate Staphylococcus aureus NRS-18 expressing SCCmec type 2 element by microdilution method; how it was run: as §1
Staphylococcus aureus [21] = assay: Bactericidal activity against vancomycin-resistant Staphylococcus aureus assessed as antibiotic concentration that reduced the number of viable cells by =>99.9% by colony count method; settings: Staphylococcus aureus; how it was run: as §5
Staphylococcus aureus [22] = assay: Antimicrobial activity against vancomycin resistant Staphylococcus aureus VRS-5 expressing SCCmec type 2 element by microdilution method; how it was run: as §2
Staphylococcus aureus [23] = assay: Antimicrobial activity against vancomycin intermediate Staphylococcus aureus NRS-24 expressing SCCmec type 2 element by microdilution method; how it was run: as §1
Staphylococcus aureus [24] = assay: Antimicrobial activity against vancomycin intermediate Staphylococcus aureus NRS-118 expressing SCCmec type 1 element by microdilution method; how it was run: as §1
Staphylococcus aureus [25] = assay: Antimicrobial activity against vancomycin intermediate Staphylococcus aureus NRS-74 expressing SCCmec type 2 element by microdilution method; how it was run: as §1
Staphylococcus aureus [26] = assay: Antimicrobial activity against vancomycin resistant Staphylococcus aureus VRS-3 expressing SCCmec type 4 element by microdilution method; how it was run: as §2
Staphylococcus aureus [27] = assay: Antimicrobial activity against vancomycin resistant Staphylococcus aureus VRS-7 expressing SCCmec element by microdilution method; how it was run: as §2
Staphylococcus aureus [28] = assay: Antimicrobial activity against vancomycin intermediate Staphylococcus aureus NRS-23 expressing SCCmec type 2 element by microdilution method; how it was run: as §1
Staphylococcus aureus [29] = assay: Antimicrobial activity against vancomycin resistant Staphylococcus aureus VRS-2 expressing SCCmec type 2 element by microdilution method; how it was run: as §2
Staphylococcus aureus [30] = assay: Antimicrobial activity against vancomycin intermediate Staphylococcus aureus NRS-19 expressing SCCmec type 2 element by microdilution method; how it was run: as §1
Staphylococcus aureus [31] = assay: Antimicrobial activity against vancomycin intermediate Staphylococcus aureus NRS-68 expressing SCCmec type 2 element by microdilution method; how it was run: as §1
Staphylococcus aureus [32] = assay: Antimicrobial activity against vancomycin intermediate Staphylococcus aureus NRS-27 expressing SCCmec type 2 element by microdilution method; how it was run: as §1
Staphylococcus aureus [33] = assay: Antimicrobial activity against vancomycin intermediate Staphylococcus aureus NRS-4 expressing SCCmec type 2 element by microdilution method; how it was run: as §1
Staphylococcus aureus [34] = assay: Antimicrobial activity against vancomycin resistant Staphylococcus aureus VRS-4 expressing SCCmec type 4 element by microdilution method; how it was run: as §2
Staphylococcus aureus [35] = assay: Antimicrobial activity against vancomycin intermediate Staphylococcus aureus NRS-76 expressing SCCmec type 2 element by microdilution method; how it was run: as §2
Staphylococcus aureus [36] = assay: Antimicrobial activity against vancomycin-intermediate Staphylococcus aureus assessed as susceptible isolates by microdilution method
How it was run: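 CLSI broth microdilution in cation-adjusted Mueller-Hinton broth. MIC is the lowest concentration well with no visible growth, read by eye. Isolates were classed susceptible from CLSI breakpoints. S. aureus ATCC 29213 and E. faecalis ATCC 29212 were used as MIC control strains.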

Staphylococcus aureus [37] = assay: Antimicrobial activity against vancomycin-resistant Staphylococcus aureus by microdilution method; how it was run: as §2
Staphylococcus aureus [38] = assay: Antimicrobial activity against vancomycin-resistant Staphylococcus aureus assessed as susceptible isolates by microdilution method
How it was run: (§6)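 CLSI broth microdilution MICs in cation-adjusted Mueller-Hinton broth, read visually as the lowest concentration with no visible growth. Percent of isolates classed susceptible or resistant was assigned using CLSI breakpoints.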

Staphylococcus aureus [39] = assay: Antimicrobial activity against vancomycin-resistant Staphylococcus aureus assessed as resistant isolates by microdilution method; how it was run: as §6
Staphylococcus aureus [40] = assay: Antimicrobial activity against vancomycin intermediate Staphylococcus aureus NRS-402 expressing SCCmec type 2 element by microdilution method; how it was run: as §1
Staphylococcus aureus [41] = assay: Antimicrobial activity against vancomycin-intermediate Staphylococcus aureus assessed as resistant isolates by microdilution method; how it was run: as §6
Staphylococcus aureus [42] = assay: Antimicrobial activity against daptomycin-nonsusceptible Staphylococcus aureus assessed as susceptible isolates by microdilution method; how it was run: as §3
Staphylococcus aureus [43] = assay: Antimicrobial activity against daptomycin-nonsusceptible Staphylococcus aureus by microdilution method; settings: Staphylococcus aureus; how it was run: as §1
Staphylococcus aureus [44] = assay: Antimicrobial activity against daptomycin-nonsusceptible Staphylococcus aureus assessed as resistant isolates by microdilution method; how it was run: as §3
Staphylococcus aureus [45] = assay: Antimicrobial activity against vancomycin intermediate Staphylococcus aureus NRS-403 expressing SCCmec type 2 element by microdilution method; how it was run: as §1
Staphylococcus aureus [46] = assay: Antimicrobial activity against vancomycin resistant Staphylococcus aureus VRS-6 expressing SCCmec type 2 element by microdilution method; how it was run: as §2

CCC[C@@H]1C[C@@H](C(=O)N[C@@H]([C@H]2O[C@H](SC)[C@H](O)[C@@H](O)[C@H]2O)[C@H](C)Cl)N(C)C1 [CLINDAMYCIN]
MIC (Staphylococcus aureus [1]): > 64 µg/mL | MIC (Staphylococcus aureus [2]): > 64 µg/mL | MIC (Staphylococcus aureus [3]): > 64 µg/mL | Activity (Staphylococcus aureus [4]): 64% | MIC50 (Staphylococcus aureus [5]): 0.12 µg/mL (≈ 0.282 µM) | MIC90 (Staphylococcus aureus [5]): > 64 µg/mL | MIC50 (Staphylococcus aureus [6]): > 64 µg/mL | MIC90 (Staphylococcus aureus [6]): > 64 µg/mL | MIC (Staphylococcus aureus [7]): 0.06 µg/mL (≈ 0.141 µM) | MBC50 (Staphylococcus aureus [8]): >64 µg/mL | MBC50 (Staphylococcus aureus [9]): 8 µg/mL (≈ 18.8 µM) | MBC (Staphylococcus aureus [9]; Staphylococcus aureus): > 1 µg/mL | MIC (Staphylococcus aureus [10]): > 64 µg/mL | MIC (Staphylococcus aureus [11]): > 64 µg/mL | MIC (Staphylococcus aureus [12]): > 64 µg/mL | MIC (Staphylococcus aureus [13]): 0.06 µg/mL (≈ 0.141 µM) | MBC50 (Staphylococcus aureus [14]): >64 µg/mL | MBC90 (Staphylococcus aureus [14]): >64 µg/mL | MBC (Staphylococcus aureus [14]; Staphylococcus aureus): > 0.12 µg/mL | MIC (Staphylococcus aureus [15]): > 64 µg/mL | MIC (Staphylococcus aureus [16]): 0.06 µg/mL (≈ 0.141 µM) | Activity (Staphylococcus aureus [17]): 36% | MIC (Staphylococcus aureus [18]): > 64 µg/mL | MIC (Staphylococcus aureus [19]): > 64 µg/mL | MIC (Staphylococcus aureus [20]): > 64 µg/mL | MBC (Staphylococcus aureus [21]): > 64 µg/mL | MIC (Staphylococcus aureus [22]): > 64 µg/mL | MIC (Staphylococcus aureus [23]): > 64 µg/mL | MIC (Staphylococcus aureus [24]): > 64 µg/mL | MIC (Staphylococcus aureus [25]): > 64 µg/mL | MIC (Staphylococcus aureus [26]): > 64 µg/mL | MIC (Staphylococcus aureus [27]): > 64 µg/mL | MIC (Staphylococcus aureus [28]): > 64 µg/mL | MIC (Staphylococcus aureus [29]): > 64 µg/mL | MIC (Staphylococcus aureus [30]): > 64 µg/mL | MIC (Staphylococcus aureus [31]): > 64 µg/mL | MIC (Staphylococcus aureus [32]): > 64 µg/mL | MIC (Staphylococcus aureus [33]): > 64 µg/mL | MIC (Staphylococcus aureus [34]): > 64 µg/mL | MIC (Staphylococcus aureus [35]): 0.06 µg/mL (≈ 0.141 µM) | Activity (Staphylococcus aureus [36]): 17% | MIC (Staphylococcus aureus [37]): > 64 µg/mL | MIC50 (Staphylococcus aureus [37]): > 64 µg/mL | MIC90 (Staphylococcus aureus [37]): > 64 µg/mL | Activity (Staphylococcus aureus [38]): 0% | Activity (Staphylococcus aureus [39]): 100% | MIC (Staphylococcus aureus [40]): > 64 µg/mL | Activity (Staphylococcus aureus [41]): 83% | Activity (Staphylococcus aureus [42]): 14% | MIC50 (Staphylococcus aureus [43]): > 64 µg/mL | Activity (Staphylococcus aureus [44]): 86% | MIC (Staphylococcus aureus [45]): > 64 µg/mL | MIC (Staphylococcus aureus [46]): > 64 µg/mL
